Source: ChEMBL document CHEMBL4689842, “EUbOPEN Chemogenomics Library wave 1” (2021)

Tested on: HEK-293T
Assay: Multiplex assay against HEK293T;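 for Population Tubulin-Different-Phenotype (%): share of the cells with healthy nuclei that show this phenotype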
Assay type: toxicity, cell-based
Conditions: human
In short: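 With compound added, live cells were imaged on a CQ1 microscope at 37°C and 5% CO2; staining with Hoechst33342, BioTracker Green Microtubule Cytoskeleton Dye, MitoTracker Red and Annexin V Alexa Fluor 680 had been done at seeding. The CellPathfinder machine-learning gating scheme split cells into Hoechst high-intensity objects or normal cells, normal cells into healthy, pyknosed or fragmented nuclei, and pyknosed cells into mitotic or apoptotic. The tubulin, mitochondrial-mass and membrane-permeability phenotypes are per cents of healthy-nucleus cells.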

[1] = 12 h, 1 µM, compound concentration 1 uM, replicate 1
[2] = 12 h, 1 µM, compound concentration 1 uM, replicate 2
[3] = 12 h, 10 µM, compound concentration 10 uM, replicate 1
[4] = 12 h, 10 µM, compound concentration 10 uM, replicate 2
[5] = 24 h, 1 µM, compound concentration 1 uM, replicate 1
[6] = 24 h, 1 µM, compound concentration 1 uM, replicate 2
[7] = 24 h, 10 µM, compound concentration 10 uM, replicate 1
[8] = 24 h, 10 µM, compound concentration 10 uM, replicate 2
[9] = 48 h, 1 µM, compound concentration 1 uM, replicate 1
[10] = 48 h, 1 µM, compound concentration 1 uM, replicate 2
[11] = 48 h, 10 µM, compound concentration 10 uM, replicate 1
[12] = 48 h, 10 µM, compound concentration 10 uM, replicate 2

In the case of `O=C(Cc1ccc(-c2ccc(OCCN3CCOCC3)cc2)cn1)NCc1ccccc1` [TIRBANIBULIN], the “Population Apoptotic (%)” value [1] is reported as 34%, the “Population Fragmented Nuclei (%)” value [1] is reported as 17% and the “Population Healthy Nuclei (%)” value [1] is reported as 21%. The “Population Hoechst High Intensity Objects (%)” value [1] was 12%, the “Population Membrane Permeable-Phenotype (%)” value [1] was 0% and the “Population Mitochondria Different-Phenotype (%)” value [1] was 58%. The “Population Mitotic Cells (%)” value [1] was 65%, the “Population Normal (%)” value [1] was 87% and the “Population Pyknosed Nuclei (%)” value [1] was 61%. The “Population Tubulin-Different-Phenotype (%)” value [1] was 2%, the “Total Cell Count” value [1] was 193 and the “Population Apoptotic (%)” value [2] was 16%. For the same compound, the “Population Fragmented Nuclei (%)” value [2] was 8%, the “Population Healthy Nuclei (%)” value [2] was 30% and the “Population Hoechst High Intensity Objects (%)” value [2] was 2%. For the same compound, the “Population Membrane Permeable-Phenotype (%)” value [2] was 10%, the “Population Mitochondria Different-Phenotype (%)” value [2] was 23% and the “Population Mitotic Cells (%)” value [2] was 83%. For the same compound, the “Population Normal (%)” value [2] was 97%, the “Population Pyknosed Nuclei (%)” value [2] was 60% and the “Population Tubulin-Different-Phenotype (%)” value [2] was 11%. The “Total Cell Count” value [2] was 231, the “Population Apoptotic (%)” value [3] was 52% and the “Population Fragmented Nuclei (%)” value [3] was 20%. For the same compound, the “Population Healthy Nuclei (%)” value [3] was 21%, the “Population Hoechst High Intensity Objects (%)” value [3] was 18% and the “Population Membrane Permeable-Phenotype (%)” value [3] was 0%. For the same compound, the “Population Mitochondria Different-Phenotype (%)” value [3] was 79%, the “Population Mitotic Cells (%)” value [3] was 47% and the “Population Normal (%)” value [3] was 81%. The “Population Pyknosed Nuclei (%)” value [3] was 58%, the “Population Tubulin-Different-Phenotype (%)” value [3] was 27% and the “Total Cell Count” value [3] was 169. For the same compound, the “Population Apoptotic (%)” value [4] was 17%, the “Population Fragmented Nuclei (%)” value [4] was 5% and the “Population Healthy Nuclei (%)” value [4] was 28%. For the same compound, the “Population Hoechst High Intensity Objects (%)” value [4] was 5%, the “Population Membrane Permeable-Phenotype (%)” value [4] was 2% and the “Population Mitochondria Different-Phenotype (%)” value [4] was 23%. For the same compound, the “Population Mitotic Cells (%)” value [4] was 82%, the “Population Normal (%)” value [4] was 95% and the “Population Pyknosed Nuclei (%)” value [4] was 66%. The “Population Tubulin-Different-Phenotype (%)” value [4] was 6%, the “Total Cell Count” value [4] was 160 and the “Population Apoptotic (%)” value [5] was 39%. For the same compound, the “Population Fragmented Nuclei (%)” value [5] was 17%, the “Population Healthy Nuclei (%)” value [5] was 21% and the “Population Hoechst High Intensity Objects (%)” value [5] was 14%. For the same compound, the “Population Membrane Permeable-Phenotype (%)” value [5] was 2%, the “Population Mitochondria Different-Phenotype (%)” value [5] was 37% and the “Population Mitotic Cells (%)” value [5] was 60%. For the same compound, the “Population Normal (%)” value [5] was 85%, the “Population Pyknosed Nuclei (%)” value [5] was 61% and the “Population Tubulin-Different-Phenotype (%)” value [5] was 5%. For the same compound, the “Total Cell Count” value [5] was 194, the “Population Apoptotic (%)” value [6] was 27% and the “Population Fragmented Nuclei (%)” value [6] was 6%. The “Population Healthy Nuclei (%)” value [6] was 29%, the “Population Hoechst High Intensity Objects (%)” value [6] was 2% and the “Population Membrane Permeable-Phenotype (%)” value [6] was 6%. The “Population Mitochondria Different-Phenotype (%)” value [6] was 25%, the “Population Mitotic Cells (%)” value [6] was 72% and the “Population Normal (%)” value [6] was 97%. The “Population Pyknosed Nuclei (%)” value [6] was 63%, the “Population Tubulin-Different-Phenotype (%)” value [6] was 33% and the “Total Cell Count” value [6] was 207. The “Population Apoptotic (%)” value [7] was 54%, the “Population Fragmented Nuclei (%)” value [7] was 21% and the “Population Healthy Nuclei (%)” value [7] was 16%. The “Population Hoechst High Intensity Objects (%)” value [7] was 17%, the “Population Membrane Permeable-Phenotype (%)” value [7] was 0% and the “Population Mitochondria Different-Phenotype (%)” value [7] was 82%. For the same compound, the “Population Mitotic Cells (%)” value [7] was 45%, the “Population Normal (%)” value [7] was 82% and the “Population Pyknosed Nuclei (%)” value [7] was 62%. The “Population Tubulin-Different-Phenotype (%)” value [7] was 17%, the “Total Cell Count” value [7] was 168 and the “Population Apoptotic (%)” value [8] was 22%. For the same compound, the “Population Fragmented Nuclei (%)” value [8] was 5%, the “Population Healthy Nuclei (%)” value [8] was 25% and the “Population Hoechst High Intensity Objects (%)” value [8] was 5%. For the same compound, the “Population Membrane Permeable-Phenotype (%)” value [8] was 7%, the “Population Mitochondria Different-Phenotype (%)” value [8] was 23% and the “Population Mitotic Cells (%)” value [8] was 77%. For the same compound, the “Population Normal (%)” value [8] was 94%, the “Population Pyknosed Nuclei (%)” value [8] was 68% and the “Population Tubulin-Different-Phenotype (%)” value [8] was 18%. For the same compound, the “Total Cell Count” value [8] was 160, the “Population Apoptotic (%)” value [9] was 56% and the “Population Fragmented Nuclei (%)” value [9] was 25%. The “Population Healthy Nuclei (%)” value [9] was 23%, the “Population Hoechst High Intensity Objects (%)” value [9] was 16% and the “Population Membrane Permeable-Phenotype (%)” value [9] was 5%. The “Population Mitochondria Different-Phenotype (%)” value [9] was 45%, the “Population Mitotic Cells (%)” value [9] was 43% and the “Population Normal (%)” value [9] was 83%. The “Population Pyknosed Nuclei (%)” value [9] was 50%, the “Population Tubulin-Different-Phenotype (%)” value [9] was 24% and the “Total Cell Count” value [9] was 187. For the same compound, the “Population Apoptotic (%)” value [10] was 40%, the “Population Fragmented Nuclei (%)” value [10] was 12% and the “Population Healthy Nuclei (%)” value [10] was 43%. The “Population Hoechst High Intensity Objects (%)” value [10] was 4%, the “Population Membrane Permeable-Phenotype (%)” value [10] was 12% and the “Population Mitochondria Different-Phenotype (%)” value [10] was 25%. The “Population Mitotic Cells (%)” value [10] was 60%, the “Population Normal (%)” value [10] was 95% and the “Population Pyknosed Nuclei (%)” value [10] was 44%. For the same compound, the “Population Tubulin-Different-Phenotype (%)” value [10] was 50%, the “Total Cell Count” value [10] was 213 and the “Population Apoptotic (%)” value [11] was 56%. For the same compound, the “Population Fragmented Nuclei (%)” value [11] was 29%, the “Population Healthy Nuclei (%)” value [11] was 13% and the “Population Hoechst High Intensity Objects (%)” value [11] was 17%. The “Population Membrane Permeable-Phenotype (%)” value [11] was 0%, the “Population Mitochondria Different-Phenotype (%)” value [11] was 66% and the “Population Mitotic Cells (%)” value [11] was 44%. The “Population Normal (%)” value [11] was 82%, the “Population Pyknosed Nuclei (%)” value [11] was 56% and the “Population Tubulin-Different-Phenotype (%)” value [11] was 11%. The “Total Cell Count” value [11] was 160, the “Population Apoptotic (%)” value [12] was 36% and the “Population Fragmented Nuclei (%)” value [12] was 7%. For the same compound, the “Population Healthy Nuclei (%)” value [12] was 39%, the “Population Hoechst High Intensity Objects (%)” value [12] was 4% and the “Population Membrane Permeable-Phenotype (%)” value [12] was 9%. For the same compound, the “Population Mitochondria Different-Phenotype (%)” value [12] was 23%, the “Population Mitotic Cells (%)” value [12] was 63% and the “Population Normal (%)” value [12] was 95%. For the same compound, the “Population Pyknosed Nuclei (%)” value [12] was 52%, the “Population Tubulin-Different-Phenotype (%)” value [12] was 20% and the “Total Cell Count” value [12] was 145.
